Data from ChEMBL document CHEMBL1944595, “1,4-diarylpiperazines and analogs as anti-tubercular agents: synthesis and biological evaluation” (Eur J Med Chem, 2012).
In brackets after ≈: the same amount, converted by molar mass.

Assays:
Type in all cases: functional
[1] = test system: Mycobacterium tuberculosis; experiment: Antibacterial activity against Mycobacterium tuberculosis H37Rv harboring pSMT1 encoding Vibrio harveyi luxAB gene at 1 uM after 7 days by luminometric analysis; details: 168 h, read-out: GI
Summary of the method: (§1)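 Same extracellular assay. Bacteria seeded at 1000 RLU per well in Sauton + 10% FCS. Compounds added from 1 mM DMSO stocks to final 10, 1 or 0.1 per well. Incubated 7 days at 37 °C, 5% CO2. Wells harvested, washed four times with PBS and pooled. 1% n-decanal added and luminescence read over 10 s. Percent growth inhibition calculated against untreated control cultures.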

[2] = test system: Mycobacterium tuberculosis; experiment: Antibacterial activity against Mycobacterium tuberculosis H37Rv harboring pSMT1 encoding Vibrio harveyi luxAB gene at 0.1 uM after 7 days by luminometric analysis; details: 168 h, read-out: GI; summary of the method: as §1
[3] = test system: Mycobacterium tuberculosis; experiment: Antibacterial activity against Mycobacterium tuberculosis H37Rv harboring pSMT1 encoding Vibrio harveyi luxAB gene at 10 uM after 7 days by luminometric analysis; details: 168 h, read-out: GI; summary of the method: as §1
[4] = test system: Mycobacterium tuberculosis; experiment: Antibacterial activity against Mycobacterium tuberculosis H37Rv harboring pSMT1 encoding Vibrio harveyi luxAB gene after 7 days by luminometric analysis; details: 168 h
[5] = test system: Mycobacterium tuberculosis; experiment: Antibacterial activity against Mycobacterium tuberculosis H37Rv harboring pSMT1 encoding Vibrio harveyi luxAB gene infected in mouse J774.A1 cells at 2 uM after 5 days by luminometric analysis; details: J774.A1, 120 h, read-out: GI
Summary of the method: (§2)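 J774.A1 macrophages seeded at 40 000 per well and rested overnight. Infected with 4000 RLU of luminescent H37Rv (MOI 0.1) in DMEM with penicillin/Fungizone, with compound dilutions added. Treated 5 days, then washed, given 1 h 1% gentamicin, and lysed with 1% Triton X-100. Lysate luminescence read over 10 s with n-decanal. Inhibition relative to untreated infected cells; six replicate cultures.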

[6] = test system: Mycobacterium tuberculosis; experiment: Antibacterial activity against Mycobacterium tuberculosis H37Rv harboring pSMT1 encoding Vibrio harveyi luxAB gene infected in mouse J774.A1 cells at 1 uM after 5 days by luminometric analysis; details: J774.A1, 120 h, read-out: GI; summary of the method: as §2
[7] = test system: Mycobacterium tuberculosis; experiment: Antibacterial activity against Mycobacterium tuberculosis H37Rv harboring pSMT1 encoding Vibrio harveyi luxAB gene infected in mouse J774.A1 cells at 0.5 uM after 5 days by luminometric analysis; details: J774.A1, 120 h, read-out: GI; summary of the method: as §2
[8] = test system: Mycobacterium tuberculosis; experiment: Antimicrobial activity against multidrug-resistant Mycobacterium tuberculosis LAM1 by BACTEC 460-TB method
Summary of the method: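 Clinical MDR LAM-1 isolate, resistant to isoniazid, rifampicin, rifabutin and prothionamide. Pre-cultured in 7H9-based BACTEC vial to growth index 300. 100 µL inoculated into a new vial with compound dilutions prepared in 7H9 + 10% OADC. GI read daily. MIC99 determined by comparison with an untreated culture diluted 100-fold at inoculation.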

SMILES	inhibition of growth at 1 µM [1] [%]	inhibition of growth at 0.1 µM [2] [%]	inhibition of growth at 10 µM [3] [%]	MIC50 [4] [µM]	inhibition in vivo at 2 µM [5] [%]	inhibition in vivo at 1 µM [6] [%]	inhibition in vivo at 0.5 µM [7] [%]	MIC99 [8] [µM]
O=[N+]([O-])c1ccccc1NCCNc1ccccc1[N+](=O)[O-]	< 10	< 10	< 10					
O=[N+]([O-])c1ccc(NCCNc2ccc([N+](=O)[O-])cc2)cc1	< 10	< 10	16					
CNC(=N)c1ccc(N2CCN(c3ccccc3)CC2)cc1.Cl	< 10	< 10	16	15.9	14.9	6.43	-0.8	
O=[N+]([O-])c1ccc(N2CCN(c3ccc([N+](=O)[O-])cc3)CC2)cc1	10	< 10	13					
CCCNC(=N)c1ccc(N2CCN(c3ccccc3)CC2)cc1.Cl	< 10	< 10	33	7.01	26.1	12.9	5.62	
O=[N+]([O-])c1ccc(N2CCN(c3ccccc3)CC2)cc1	< 10	< 10	26					
CCCCCCCNC(=N)c1ccc(N2CCN(c3ccccc3)CC2)cc1.Cl	94	47	100	0.091	83.3	64.2	61.1	1.48
CCCCCCCCCCCCNC(=N)c1ccc(N2CCN(c3ccccc3)CC2)cc1.Cl	97	68	100	0.052	44.9	23.4	10.7	0.95
N#Cc1cccc(NCCNc2cccc(C#N)c2)c1	< 10	< 10	< 10					
NNC(=O)c1ccncc1 [ISONIAZID]	100	98	100	0.465 (≈ 0.0638 µg/mL)	51.4	29.4	9.77	
CCCCCCCCNC(=N)c1ccc(N2CCN(c3ccccc3)CC2)cc1.Cl	94	61	100	0.072	71.6	31.1	15.2	1.17
N#Cc1ccc(N2CCN(c3ccc(C#N)cc3)CC2)cc1	< 10	< 10	22					
CCC(CC)NC(=N)c1ccc(NCCNc2ccccc2)cc1	19	10	63					
CCC(CC)NC(=N)c1ccc(N2CCN(c3ccccc3)CC2)cc1	19	< 10	67					
N#Cc1ccc(NCCNc2ccc(C#N)cc2)cc1	< 10	< 10	10					
CCCCCCNC(=N)c1ccc(N2CCN(c3ccccc3)CC2)cc1.Cl	91	49	99	0.264	88.1	79.2	67.1	2.11
Nc1ccc(N2CCN(c3ccc(N)cc3)CC2)cc1	10	< 10	27					
CCCCNC(=N)c1ccc(N2CCN(c3ccccc3)CC2)cc1.Cl	< 10	< 10	66	2.16	50.6	31.6	25.6	
Cl.N=C(N)c1ccc(N2CCN(c3ccccc3)CC2)cc1	< 10	< 10	14	29.6	1.83	0.41	-0.47	
CCNC(=N)c1ccc(N2CCN(c3ccccc3)CC2)cc1.Cl	< 10	< 10	10	11.9	22.5	13.4	3.93	
Nc1ccc(N2CCN(c3ccccc3)CC2)cc1	< 10	< 10	30					
N=C(N)c1ccc(NCCNc2ccccc2)cc1	< 10	< 10	< 100					
O=[N+]([O-])c1cccc(NCCNc2cccc([N+](=O)[O-])c2)c1	< 10	< 10	13					
N=C(NCCc1ccccc1)c1ccc(N2CCN(c3ccccc3)CC2)cc1	56	< 10	97					
N#Cc1ccc(N2CCN(c3ccccc3)CC2)cc1	< 10	< 10	23					
N#Cc1ccccc1NCCNc1ccccc1C#N	< 10	< 10	< 10					
CCCCCCNC(=N)c1ccc(NCCNc2ccccc2)cc1	48	23	93					
CCCCCNC(=N)c1ccc(N2CCN(c3ccccc3)CC2)cc1.Cl	39	< 10	95	1.2	64.7	53.6	44.7	3.85
